Measured values published in ChEMBL document CHEMBL1144666, “Indoleamine 2,3-dioxygenase is the anticancer target for a novel series of potent naphthoquinone-based inhibitors” (J Med Chem, 2008).
Activity calls are given as the source filed them. The calls are words filed in the database; no cut-off is given here.

Molecular target: T1, Indoleamine 2,3-dioxygenase 1 (Homo sapiens, UniProt P14902)
Test: Inhibition of purified human recombinant IDO
Conditions: not given

| Structure (SMILES) | IC50 [nM] | Activity | Ki [nM] |
| --- | --- | --- | --- |
| CC1(C)C=CC2=C(O1)C(=O)c1ccc(O)cc1C2=O | 5520 | – | – |
| COc1cccc2c1C(=O)C1=C(C=CC(C)(C)O1)C2=O | 2920 | – | – |
| O=C1C=C(O)C(=O)c2ccccc21 [LAWSONE] | 675000 | – | – |
| CC1(C)CCC2=C(O1)C(=O)c1ccccc1C2=O [ALPHA-LAPACHONE] | 4340 | – | – |
| O=C1C=CC(=O)c2c(O)cccc21 [JUGLONE] | 1000 | – | – |
| Cc1c(SC[C@H](NC(=O)CC[C@H](N)C(=O)O)C(=O)NCC(=O)O)c(O)c2ccccc2c1O | 340 | – | – |
| CC1=CC(=O)C=CC1=O | – | inactive | – |
| CC1=C(C/C=C(\C)CCC[C@H](C)CCC[C@H](C)CCCC(C)C)C(=O)c2ccccc2C1=O | – | inactive | – |
| O=C1C=CC(=O)C=C1 | – | inactive | – |
| CC1(C)OC2=C(C(=O)c3ccccc3C2=O)C(O)C1Br (stereo not given) | 512 | – | – |
| CC1=C(SC[C@H](NC(=O)CC[C@H](N)C(=O)O)C(=O)NCC(=O)O)C(=O)c2ccccc2C1=O | 880 | – | – |
| O=c1ccoc2ccccc12 | – | inactive | – |
| CC1(C)C=CC2=C(O1)C(=O)c1ccccc1C2=O [DEHYDRO-ALPHA-LAPACHONE] | 214 | – | – |
| COc1ccc2c(c1)C(=O)C1=C(OC(C)(C)C=C1)C2=O | 3020 | – | – |
| CC1(C)OC2=C(C(=O)c3ccccc3C2=O)C(N2CCOCC2)C1O (trans isomer) | 361 | – | – |
| CC1(C)C=CC2=C(O1)C(=O)c1cc(O)ccc1C2=O | 2050 | – | – |
| CCc1c(C)cc2c(c1O)C(=O)C1=C(C2=O)C(C)(C)C(=O)C(C)(C(=O)OC)O1 (stereo not given) | – | – | 120 |
| COC1C2=C(OC(C)(C)C1O)C(=O)c1ccccc1C2=O (trans isomer) | 3960 | – | – |
| CC1(C)OC2=C(C(=O)c3ccccc3C2=O)C(OCc2ccccc2)C1O (stereo not given) | 1090 | – | – |

| Structure (SMILES) | IC50 [nM] | Activity | Ki [nM] |
| --- | --- | --- | --- |
| C=CCNC1C2=C(OC(C)(C)C1O)C(=O)c1ccccc1C2=O (trans isomer) | 186 | – | – |
| CC1(C)OC2=C(C(=O)c3ccccc3C2=O)C(SCc2ccccc2)C1O (trans isomer) | 2120 | – | – |
| CC1(C)OC2=C(C(=O)c3ccccc3C2=O)C(O)C1O (stereo not given) | 1500 | – | – |
| CC1(C)C=CC2=C(O1)C(=O)c1c(O)cccc1C2=O | 121 | – | – |
| COc1cccc2c1C(=O)C1=C(OC(C)(C)C=C1)C2=O | 2130 | – | – |
| CCCCNC1C2=C(OC(C)(C)C1O)C(=O)c1ccccc1C2=O (trans isomer) | 82 | – | – |
| COC(=O)C1(C)C=CC2=C(O1)C(=O)c1ccccc1C2=O (stereo not given) | 247 | – | – |
| CC1(C)C=CC2=C(O1)C(=O)c1cccc(O)c1C2=O | 190 | – | – |
| COc1ccc2c(c1)C(=O)C1=C(C=CC(C)(C)O1)C2=O | 933 | – | – |
| COC1=CC(=O)c2ccccc2C1=O [2-Methoxy-1,4-naphthoquinone] | 720 | – | – |
| CC1=CC(=O)c2ccccc2C1=O [MENADIONE] | 1000 | – | – |
| O=C1C(Cl)=C(Cl)C(=O)c2ccccc21 [Dichlon] | 280 | – | – |
| CC1(C)OC2=C(C(=O)c3ccccc3C2=O)[C@@H]2O[C@@H]21 | 4950 | – | – |
| CCCCN[C@H]1C2=C(OC(C)(C)[C@H]1O)C(=O)c1ccccc1C2=O | 130 | – | – |
| COC1C2=C(OC(C)(C)C1O)C(=O)c1ccccc1C2=O (cis isomer) | 976 | – | – |
| CC1(C)OC2=C(C(=O)c3ccccc3C2=O)C(N2CCOCC2)C1O (cis isomer) | 1100 | – | – |
| O=C1C=CC(=O)C(c2ccccc2)=C1 | – | inactive | – |
| O=C1C=Cc2ccccc2C1=O [1,2-NAPHTHOQUINONE] | 7100 | – | – |
| CC1(C)OC2=C(C(=O)c3ccccc3C2=O)C(SCc2ccccc2)C1O (cis isomer) | 3450 | – | – |

Molecular target: T1, Indoleamine 2,3-dioxygenase 1
Test: Inhibition of purified human recombinant IDO expressed in TREx cells
Conditions: not given
In short: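 T-REx cells carrying doxycycline-inducible human IDO cDNA are seeded at 20000/well and induced 72 h with doxycycline. They are rinsed, then exposed in triplicate to serial dilutions in phenol red-free DMEM + 10% FBS for 18 h and TCA-fixed. Supernatant kynurenine is read with p-DMAB at 490 nm, corrected for SRB viability. IC50 is taken from a sigmoidal curve.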
Target sequence in this assay (P14902 whole entry): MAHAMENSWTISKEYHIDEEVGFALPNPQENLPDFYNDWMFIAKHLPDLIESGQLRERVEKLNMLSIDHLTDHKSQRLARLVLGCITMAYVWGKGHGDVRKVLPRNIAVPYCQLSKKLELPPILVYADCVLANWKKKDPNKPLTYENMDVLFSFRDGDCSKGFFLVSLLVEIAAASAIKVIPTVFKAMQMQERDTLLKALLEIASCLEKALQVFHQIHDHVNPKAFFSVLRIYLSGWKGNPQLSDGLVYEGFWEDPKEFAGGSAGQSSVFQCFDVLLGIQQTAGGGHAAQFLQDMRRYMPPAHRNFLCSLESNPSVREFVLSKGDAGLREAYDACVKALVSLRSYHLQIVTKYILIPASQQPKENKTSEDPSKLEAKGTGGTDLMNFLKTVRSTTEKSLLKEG

| Structure (SMILES) | IC50 [nM] |
| --- | --- |
| CC1(C)C=CC2=C(O1)C(=O)c1c(O)cccc1C2=O | 69000 |
| CCCCNC1C2=C(OC(C)(C)C1O)C(=O)c1ccccc1C2=O (trans isomer) | 87000 |

System: not listed separately
Test: Cytotoxicity against human TREx cells expressing doxycyclin-inducible IDO assessed as cell viability by SRB assay
Format: functional
Conditions: read-out: LD50 (the source's name)
In short: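 T-REx cells with inducible human IDO cDNA, seeded at 20000/well in DMEM + 10% FBS, induced 72 h with 20 ng/mL doxycycline, rinsed, then exposed to serial compound dilutions in phenol red-free DMEM + 10% FBS for 18 h, in triplicate.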

| Structure (SMILES) | CC50 [nM] |
| --- | --- |
| CC1=CC(=O)c2ccccc2C1=O [MENADIONE] | 126000 |

System: Mus musculus
Test: Antitumor activity in parous MMTV-Neu transgenic FVB mouse assessed as tumor volume at 25 mg/kg, ip qd for 5 days
Format: functional, organism-based
Parameters: dose 25 mg/kg
Conditions: not given
In short: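 Autochthonous mammary tumors in parous FVB MMTV-Neu mice expressing wild-type rat HER2/Neu. Agent given at 25 mg/kg for 5 consecutive days in the first week; paclitaxel cohorts received 13.3 mg/kg i.v. qd 3×/week over the 2-week treatment period. Read-out is fold change in volume of individual tumors, with mean ± SEM per group.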

| Structure (SMILES) | Activity |
| --- | --- |
| CC1=CC(=O)c2ccccc2C1=O [MENADIONE] | Active |

System: B16-F10
Test: Antitumor activity in mouse B16-F10 cells isografted C57BL/6 mouse at 25 mg/kg, ip qd for 5 days
Format: functional, organism-based
Parameters: dose 25 mg/kg
Conditions: not given
In short: (§1)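 Mice given 1 × 10^5 B16-F10 melanoma cells s.c.; i.p. dosing at 25 mg/kg qd 5 days a week begins 7 days later and runs until the experiment ends. Tumors are measured by caliper twice weekly until control tumors reach ~5000 mm3. Data are mean tumor size ± SEM. Treated and untreated groups are compared at study end by two-tailed Mann–Whitney test.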

| Structure (SMILES) | Activity |
| --- | --- |
| CC1=CC(=O)c2ccccc2C1=O [MENADIONE] | Active |

System: B16-F10
Test: Antitumor activity in mouse B16-F10 cells isografted athymic NCr-nu/nu mouse at 25 mg/kg, ip qd for 5 days
Format: functional, organism-based
Parameters: dose 25 mg/kg
Conditions: not given
In short: as §1

| Structure (SMILES) | Activity |
| --- | --- |
| CC1=CC(=O)c2ccccc2C1=O [MENADIONE] | inactive |

System: B16-F10
Test: Antitumor activity in mouse B16-F10 cells isografted IDO knockout C57BL/6 mouse at 25 mg/kg, ip qd for 5 days
Format: functional, organism-based
Parameters: dose 25 mg/kg
Conditions: not given
In short: as §1

| Structure (SMILES) | Activity |
| --- | --- |
| CC1=CC(=O)c2ccccc2C1=O [MENADIONE] | inactive |
